PGC1a acetyl inh – inhibitors of PGC1a acetylation signal, primary screen, cell-based, U2OS, AlphaScreen, inhibitor mode. inhibition, % at 15.6 µM. hit rate 0.17% among 350,000. AlphaScreen anti-acetyl-lysine; with virally co-expressed GCN5 acetyltransferase;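 active = every replicate shows inhibition of at least 40%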;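 also: 0% = neutral control wells and 100% = positive control wells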
S100A4 inh HTS – inhibitors of S100A4-myosin IIA peptide binding, primary screen, biochemical, fluorescence polarization, TAMRA-MyoIIA peptide; hit rate 0.14% among 360,000; AID 652163, 2013; Protein S100-A4 (Homo sapiens), P26447; inhibition, % at 10.7 µM;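 active = mean inhibition of at least 70% across replicates, with every replicate also reaching that level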
Target sequence (P26447 whole entry, looked up): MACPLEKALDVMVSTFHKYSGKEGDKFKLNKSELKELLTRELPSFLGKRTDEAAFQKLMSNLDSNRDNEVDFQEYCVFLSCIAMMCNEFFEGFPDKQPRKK
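Material: S100A4 monomer (human). Medium: Calcium-containing HEPES buffer, pH 7.2. Probe or stimulus: labelled myosin peptide probe, 5 nM. Compound dosing: one concentration per compound. Timing: polarization read 5 min after assay mix addition, stable 5–60 min. Benchmarks: DMSO as neutral control, TFP as positive control.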
ARNT-TACC3 inh – disruptors of ARNT/TACC3 protein interaction, primary screen, biochemical, AlphaScreen, single concentration. hit rate 0.66% among 390,000. AlphaScreen His-ARNT PAS-B/GST-TACC3 binding, luminescence; TACC3 fragment carries E629A point mutation. Transforming acidic coiled-coil-containing protein 3 (Homo sapiens), Q9Y6A5. inhibition, % at 9.99 µM;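 active = mean inhibition of replicates at least 50% and at least half of replicates each reaching 50%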;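 also: 0% = complete ARNT plus TACC3 wells and 100% = ARNT alone without TACC3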
rRNA inh HTS – reduced GFP signal of wild-type E. coli, primary screen, bacterial rRNA inhibitor project, GFP/RFP fluorescence, OD600, single point; E. coli WT GFP vs humanized-ribosome RFP mutants, 24 h; stronger effect = lower value; DMSO median 0, no signal -100; GFP signal change (wild-type ribosome), % (concentration not given with the values); hit rate 1.6% among 350,000;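 active = significant combined selectivity score with lowered wild-type GFP, culture density cut under 30%, mutant RFP and density less affected; inactive = any of these conditions unmet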
ERAP1 HTS inh – human ERAP1 aminopeptidase inhibitors, primary screen, biochemical, single point, plate reader | Endoplasmic reticulum aminopeptidase 1 (Homo sapiens), Q9NZ08 | recombinant ERAP1, Leu-AMC fluorescence, 60 min | inhibition, % at 10.7 µM | hit rate 0.15% among 340,000 | AID 652197, 2013;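 active = mean replicate inhibition of at least 30%, or all replicates individually reaching that 30% level; inactive = mean below 30% and not every replicate reaching it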;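 also: 0% = neutral control wells and 100% = L-leucinethiol positive control wells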
CASP6 VEID inh – human caspase-6 inhibitors, primary screen, biochemical, VEID-R110 fluorescence, single point, set 2 | P55212 | purified caspase-6, Z-VEID-R110 cleavage fluorescence | inhibition, % at 12.5 µM | hit rate 0.53% among 350,000 | AID 686996, 2013;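 active = mean inhibition across replicates at least about 35%, with every replicate also reaching that limit, limit read from the data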;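 also: 0% = median of neutral control wells and 100% = no fluorescence left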
Target sequence (P55212 24-179 limits assumed): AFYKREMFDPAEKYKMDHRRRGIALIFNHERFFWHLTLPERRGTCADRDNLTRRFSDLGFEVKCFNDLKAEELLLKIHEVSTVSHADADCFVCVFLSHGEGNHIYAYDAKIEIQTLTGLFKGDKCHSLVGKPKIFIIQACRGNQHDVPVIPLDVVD
Target sequence (P55212 194-293 limits assumed): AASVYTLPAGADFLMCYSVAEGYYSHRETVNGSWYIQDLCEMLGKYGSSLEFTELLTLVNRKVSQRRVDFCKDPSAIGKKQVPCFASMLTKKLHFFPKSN
Active calls of the source: *; . = no result given. In the library only some 2.4% were active in any assay of this set; here they are far more common.

SMILES | PGC1a acetyl inh | S100A4 inh HTS | ARNT-TACC3 inh | rRNA inh HTS | ERAP1 HTS inh | CASP6 VEID inh
Cc1ccc(Oc2c(CO)c(-c3ccccc3)nn2C)cc1 | -3 | -2 | -4 | -24* | -2 | -1
CCOC(=O)Cc1csc(NC(=S)NC(=O)c2ccccc2C)n1 | 2 | -3 | -11 | -20* | -2 | -1
CO[C@H]1CN(C)C(=O)c2ccc(NC(=O)Nc3cc(F)ccc3F)cc2OC[C@@H](C)NC[C@H]1C | 0 | 27 | -3 | 2 | 0 | 2
O=C(O)c1cc(S(=O)(=O)Nc2ccc3cn[nH]c3c2)ccc1O | -3 | 7 | 6 | 2 | -6 | 60*
COc1ccc(CN(C)C(=O)c2ccc(OCC(=O)Nc3cccc(C(F)(F)F)c3)c(OC)c2)c(OC)c1 | 7 | -8 | 11 | -5 | -1 | 57*
OC(CNC1CCCCC1)COCCOc1ccc(Br)cc1 (stereo unspecified) | . | 8 | -11 | . | 0 | 47*
CC(C)NS(=O)(=O)c1ccc(CCC(=O)Nc2ccc3c(c2)OCCO3)cc1 | . | 3 | 2 | . | -9 | 2
c1ccc(CCc2nc(-c3ccccn3)no2)cc1 | . | . | 4 | . | . | .
COc1cc(/C=C/c2ccc3cccc(O)c3n2)ccc1O | . | -24 | 16 | -59 | -5 | 3
O=C1/C(=C/c2cccs2)COc2ccccc21 | . | 13 | 6 | -41 | -1 | 7
CSc1nnc(-c2cc(Br)ccc2N=Cc2c(C)[nH]n(-c3ccccc3)c2=O)c(=O)[nH]1 | -4 | -4 | 14 | -25* | 1 | -1
Cc1ccc2nc(N/N=C/c3ccco3)cc(C)c2c1 | . | 0 | 1 | -20* | 11 | 2
CC(=O)N(C)C[C@H]1Oc2ccc(N(C)C)cc2CC(=O)N(C)C[C@H]1C | . | . | . | -1 | . | .
C/C=C/c1ccc([C@H]2[C@H](CO)N(C(=O)C3CCCC3)C23CN(C(=O)NC(C)C)C3)cc1 | . | . | . | 1 | . | .
CCOC(=O)c1cccc(OC(=O)CCNC(=O)c2ccc(Cl)cc2)c1 | . | 0 | -1 | -28* | 3 | -3
Nc1ccc(NC(=O)c2ccc(C(=O)Nc3ccc(N)cc3)cc2)cc1 | . | 0 | -5 | 6 | 1 | 7
O=[N+]([O-])c1cccc(-c2csc(N/N=C/c3cccc(O)c3)n2)c1 | -11 | 1 | 10 | -42* | 12 | 11
OCCN(Cc1ccccc1)CC1CCCCC1 | 57* | . | -5 | . | . | .
O=C(NCc1ccccn1)Nc1cccc(NC(=O)NCc2ccccn2)c1 | -10 | . | 78* | . | . | .
CCCc1cn(CC[C@@H]2CC[C@H](NS(=O)(=O)c3ccccc3Cl)[C@@H](CO)O2)nn1 | 8 | 97* | 4 | 0 | 2 | -3
O=C(CCC(=O)Nc1ccc(Br)cc1)N/N=C/c1ccccc1O | 4 | -2 | -6 | -15* | -4 | -2
C[C@H]1CCCCO[C@@H](CN(C)C)[C@@H](C)CN([C@@H](C)CO)C(=O)c2cc(NS(C)(=O)=O)ccc2O1 | 2 | 5 | 7 | 4 | 3 | 0
COc1ccc(NC(=O)COc2ccc(C(=O)OCC(=O)N(C(C)C)C(C)C)cc2OC)cc1 | -2 | 0 | -5 | -27* | -2 | 2
O=[N+]([O-])c1ccc(Cl)c(S(=O)(=O)Nc2ccc3cn[nH]c3c2)c1 | -25 | -3 | 8 | -12 | -3 | 1
O=C(/C=C\c1ccccc1OC(=O)c1ccccc1F)c1cc2ccccc2o1 | -9 | -4 | 0 | -23* | 0 | -2
SMILES | PGC1a acetyl inh | S100A4 inh HTS | ARNT-TACC3 inh | rRNA inh HTS | ERAP1 HTS inh | CASP6 VEID inh
C[C@@H](NC(=O)C[C@@H]1C=C[C@H](NC(=O)CN2CCOCC2)[C@@H](CO)O1)c1ccccc1 | -3 | 17 | -7 | 4 | 4 | -29
COc1cnc(-c2ccccc2)c(-c2ccccc2)n1 | -7 | -1 | -1 | -32* | 1 | -3
CC(=O)NC(c1cccs1)c1cc(F)c2cccnc2c1O (stereo unspecified) | . | 0 | 56* | 12 | 3 | 0
CCOC(=O)c1ccc(NC(=S)NCc2cccnc2)cc1 | -12 | 1 | 2 | -25 | -1 | 0
CCOCCCNC(=O)CN1C(=O)/C(=C/c2ccccc2C)Sc2ccccc21 | . | -9 | -16 | -8 | 0 | -2
COc1ccc(CNC(=O)CCS(=O)(=O)c2ccc(Br)cc2)cc1 | -4 | -5 | -4 | -4 | -1 | 57*
Nc1c(/C=C2/C=CC(=O)C(O)=C2)c(=O)nc2sc(CC(=O)N3CCOCC3)nn12 | . | -3 | 8 | 9 | 7 | 28
c1ccc(-c2nnc(N3CCN(c4ccccn4)CC3)c3ccccc23)cc1 | . | . | 27 | . | . | .
C[C@H](CO)N1C[C@H](C)[C@H](CN(C)C(=O)Cc2ccncc2)Oc2cc(C#CC3CC3)ccc2S1(=O)=O | 0 | -10 | 0 | -2 | -2 | -5
COc1ccc(NC(=O)N2CCCCN3[C@H](CO)[C@@H](c4ccc(C5=CCCC5)cc4)[C@H]3C2)cc1 | -14 | 3 | . | . | 1 | -1
COc1ccc(/C=C/C(=O)Nc2ccccc2)cc1S(=O)(=O)N1CCOCC1 | -2 | -3 | 5 | -18* | . | -2
Cc1ccccc1CN(C)C[C@H]1OCc2cn(nn2)CCCC(=O)N([C@H](C)CO)C[C@H]1C | 3 | 17 | 5 | -2 | 6 | 0
COc1ccnc(CSC(N)=Nc2ccc(F)cc2)c1 | 3 | . | 82* | . | . | .
Cc1cccc2sc(N(CCCN(C)C)C(=O)c3ccc(S(=O)(=O)N4CCc5ccccc5C4)cc3)nc12 | . | 8 | 0 | -10 | -1 | 1
C[C@@H]1CN([C@H](C)CO)S(=O)(=O)c2ccc(-c3cccc(F)c3)cc2O[C@@H]1CN(C)C(=O)C1CC1 | -6 | 11 | -2 | -7 | . | .
O=C(COc1nsnc1N1CCOCC1)N/N=C/c1ccccc1O | . | 2 | 59* | -22* | 1 | -3
COC(=O)N/N=C/c1cc(Cl)c(OCc2ccc(F)cc2)c(OC)c1 | -1 | . | -2 | . | . | .

Screens as filed in PubChem BioAssay.
